Data set [1] deals with Mycobacterium tuberculosis. Briefly: Antimycobacterial activity against Mycobacterium tuberculosis H37Rv My 331/88 after 14 days by micromethod. In kind it is functional. The note with it: H37Rv My 331/88, 336 h. The method, boiled down: (§1)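 MIC micromethod in Šula's semisynthetic medium at 37 °C, read after 14 and 21 days. Compounds added as DMSO solutions at 500 down to 0.5 µM (twofold-type series: 500, 250, 125, 62.5, 32, 16, 8, 4, 2, 1, 0.5 µM). Isoniazid standard given in sterile water.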

For data set [2], the system named is Mycobacterium tuberculosis. Briefly: Antimycobacterial activity against Mycobacterium tuberculosis H37Rv My 331/88 after 21 days by micromethod. The class given is functional. As to conditions: H37Rv My 331/88, 504 h. Summed up:
as §1

The subject of data set [3] is Mycobacterium avium. Briefly: Antimycobacterial activity against Mycobacterium avium My 330/80 after 14 days by micromethod. The class given is functional. The note with it: My 330/80, 336 h. Summed up: (§2)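 M. avium My 330/80 (collection strain) inoculated at 10^-5 dilution into Šula's semisynthetic medium. Compounds added from DMSO solutions at 500, 250, 125, 62.5, 32, 16, 8, 4, 2, 1 and 0.5 µM. MIC determined by micromethod at 37 °C, read after 14 and 21 days.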

Data set [4] relates to Mycobacterium avium. Briefly: Antimycobacterial activity against Mycobacterium avium My 330/80 after 21 days by micromethod. The class given is functional. As to conditions: My 330/80, 504 h. The method, boiled down:
as §2

In data set [5] the test system is Mycobacterium kansasii. Briefly: Antimycobacterial activity against Mycobacterium kansasii isolate 235/80 after 7 days by micromethod. In kind it is functional. As to conditions: isolate 235/80, 168 h. The method, boiled down: (§3)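 MIC in Šula's semisynthetic medium at 37 °C, read after 7, 14 and 21 days. Inoculum is strain dilution 10^-4; 235/80 is a collection strain and 6509/96 a clinical isolate. Compounds are added as DMSO solutions at 500, 250, 125, 62.5, 32, 16, 8, 4, 2, 1 and 0.5 µM. INH (in sterile water) and PAS are the reference drugs.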

Data set [6] concerns Mycobacterium kansasii. Briefly: Antimycobacterial activity against Mycobacterium kansasii isolate 235/80 after 14 days by micromethod. In kind it is functional. The note with it: isolate 235/80, 336 h. The method, boiled down:
as §3

The test system of data set [7] is Mycobacterium kansasii. Briefly: Antimycobacterial activity against Mycobacterium kansasii isolate 235/80 after 21 days by micromethod. In kind it is functional. The note with it: isolate 235/80, 504 h. The method, boiled down:
as §3

Data set [8] concerns Mycobacterium kansasii. Briefly: Antimycobacterial activity against Mycobacterium kansasii isolate 6509/96 after 7 days by micromethod. The note with it: isolate 6509/96, 168 h. The class given is functional. The method, boiled down:
as §3

In data set [9] the test system is Mycobacterium kansasii. Briefly: Antimycobacterial activity against Mycobacterium kansasii isolate 6509/96 after 14 days by micromethod. In kind it is functional. As to conditions: isolate 6509/96, 336 h. The method, boiled down: as §3
Data set [10] relates to Mycobacterium kansasii. Briefly: Antimycobacterial activity against Mycobacterium kansasii isolate 6509/96 after 21 days by micromethod. In kind it is functional. The note with it: isolate 6509/96, 504 h. The method, boiled down:
as §3

Data set [11] can be described thus: Cytotoxicity against human HepG2 cells assessed as reduction in cell viability after 24 hrs by MTS assay. In kind it is toxicity, cell-based. The method, boiled down:
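HepG2 cells (passages 33-37) are grown in MEM with 10% FBS, L-glutamine and non-essential amino acids. They are seeded at 1 × 10^4 cells/well and treated next day with 0.1-100 µM in triplicate for 24 h at 37 °C, 5% CO2. MTS reagent is added for 2 h and A490 read.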

Data set [12] can be described thus: Selectivity index, ratio of IC50 for human HepG2 cells to MIC for Mycobacterium tuberculosis H37Rv after 21 days. The class given is toxicity, cell-based. The note with it: HepG2 cells versus Mycobacterium tuberculosis H37Rv, read-out: Selectivity Index. Summed up:
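HepG2 cells (passages 33-37) seeded at 1 × 10^4 per well and treated next day with 0.1–100 µM in triplicate. After 24 h at 37 °C, 5% CO2, MTS reagent added for 2 h and absorbance read at 490 nm. IC50 taken from viability relative to untreated control, then divided by the 21-day H37Rv MIC.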

Consider ten compounds from ChEMBL document CHEMBL3877325, “Novel salicylanilides from 4,5-dihalogenated salicylic acids: Synthesis, antimicrobial activity and cytotoxicity” (Bioorg Med Chem, 2017).

Converted amounts (≈) assume the structure as drawn.

`O=C(Nc1ccc(Br)cc1)c1cc(Cl)c(Cl)cc1O`: the minimal inhibitory concentration (MIC) was determined as 2 µM (≈ 0.722 µg/mL) in data set [1]; 4 µM (≈ 1.44 µg/mL) in data set [2]; 32 µM (≈ 11.6 µg/mL) in the data set with Mycobacterium avium [3]; 32 µM (≈ 11.6 µg/mL) in the data set on Mycobacterium avium [4]; 8 µM (≈ 2.89 µg/mL) in the data set with Mycobacterium kansasii [5]; 8 µM (≈ 2.89 µg/mL) in the data set on Mycobacterium kansasii [6]. Moreover, the MIC in the data set on Mycobacterium kansasii [7], against Mycobacterium kansasii [8], against Mycobacterium kansasii [9] and in the data set on Mycobacterium kansasii [10] was 8 µM (≈ 2.89 µg/mL) each time. In data set [11], the IC50 at 24 h came to 21.4 µM. For the same compound, the selectivity ratio at 504 h in [12] was 5.35.
On to `O=C(Nc1cc(C(F)(F)F)cc(C(F)(F)F)c1)c1cc(Br)c(Cl)cc1O`, for which the MIC in data set [1] is 2 µM (≈ 0.925 µg/mL); in [2], 4 µM (≈ 1.85 µg/mL); with Mycobacterium avium [3], 16 µM (≈ 7.4 µg/mL); with Mycobacterium avium [4], 32 µM (≈ 14.8 µg/mL); against Mycobacterium kansasii [5] it was 8 µM (≈ 3.7 µg/mL); in the data set on Mycobacterium kansasii [6], 8 µM (≈ 3.7 µg/mL). Also, the MIC in the data set on Mycobacterium kansasii [7], against Mycobacterium kansasii [8], with Mycobacterium kansasii [9] and in the data set with Mycobacterium kansasii [10] was 8 µM (≈ 3.7 µg/mL) each time. Besides, the IC50 at 24 h in data set [11] turned out to be 5.07 µM. Further, in [12], the selectivity ratio at 504 h was determined as 1.27.
For `O=C(Nc1ccc(Cl)c(Cl)c1)c1cc(Br)c(Cl)cc1O`, the MIC came out at 2 µM (≈ 0.791 µg/mL) in [1]; 4 µM (≈ 1.58 µg/mL) in data set [2]; 125 µM (≈ 49.4 µg/mL) in the data set on Mycobacterium avium [3]; 125 µM (≈ 49.4 µg/mL) in the data set with Mycobacterium avium [4]; 8 µM (≈ 3.16 µg/mL) against Mycobacterium kansasii [5]; 8 µM (≈ 3.16 µg/mL) in the data set on Mycobacterium kansasii [6]. In addition, the minimum inhibitory concentration (MIC) against Mycobacterium kansasii [7], in the data set with Mycobacterium kansasii [8], with Mycobacterium kansasii [9] and in the data set with Mycobacterium kansasii [10] was 8 µM (≈ 3.16 µg/mL) each time. The IC50 at 24 h in data set [11] stood at 7.65 µM. Moreover, the selectivity ratio at 504 h in data set [12] is 1.91.
With `O=C(Nc1ccc(C(F)(F)F)cc1)c1cc(Br)c(Cl)cc1O`, the MIC in data set [1] amounted to 1 µM (≈ 0.395 µg/mL); in data set [2], 2 µM (≈ 0.789 µg/mL); against Mycobacterium avium [3], 32 µM (≈ 12.6 µg/mL); against Mycobacterium avium [4], 62.5 µM (≈ 24.7 µg/mL); with Mycobacterium kansasii [5] it was 4 µM (≈ 1.58 µg/mL); against Mycobacterium kansasii [6], 4 µM (≈ 1.58 µg/mL). In addition, the minimum inhibitory concentration (MIC) with Mycobacterium kansasii [7], against Mycobacterium kansasii [8], in the data set on Mycobacterium kansasii [9] and against Mycobacterium kansasii [10] was 4 µM (≈ 1.58 µg/mL) throughout. The IC50 at 24 h in data set [11] was 11 µM. In addition, the selectivity ratio at 504 h in data set [12] worked out at 5.52.
Consider `O=C(Nc1ccc(Br)cc1)c1cc(Br)c(Cl)cc1O`, for which the MIC in [1] stood at 2 µM (≈ 0.811 µg/mL); in data set [2], 4 µM (≈ 1.62 µg/mL); with Mycobacterium avium [3] it was 32 µM (≈ 13 µg/mL); in the data set with Mycobacterium avium [4], 32 µM (≈ 13 µg/mL); against Mycobacterium kansasii [5], 4 µM (≈ 1.62 µg/mL); in the data set with Mycobacterium kansasii [6] it was 8 µM (≈ 3.24 µg/mL). The minimum inhibitory concentration (MIC) against Mycobacterium kansasii [7], in the data set with Mycobacterium kansasii [8], with Mycobacterium kansasii [9] and against Mycobacterium kansasii [10] was 8 µM (≈ 3.24 µg/mL) throughout. In addition, the concentration for half-maximal inhibition (IC50) at 24 h in data set [11] turned out to be 10.8 µM. Also, in data set [12], the selectivity ratio at 504 h was found to be 2.71.
Take `O=C(Nc1ccc(Cl)c(Cl)c1)c1cc(Cl)c(Cl)cc1O`: the minimal inhibitory concentration (MIC) in data set [1] stood at 2 µM (≈ 0.702 µg/mL); in data set [2], 2 µM (≈ 0.702 µg/mL); in the data set on Mycobacterium avium [3], 62.5 µM (≈ 21.9 µg/mL); with Mycobacterium avium [4], 62.5 µM (≈ 21.9 µg/mL); with Mycobacterium kansasii [5], 4 µM (≈ 1.4 µg/mL); in the data set with Mycobacterium kansasii [6], 8 µM (≈ 2.81 µg/mL). In addition, the minimal inhibitory concentration (MIC) with Mycobacterium kansasii [7], against Mycobacterium kansasii [8], against Mycobacterium kansasii [9] and with Mycobacterium kansasii [10] was 8 µM (≈ 2.81 µg/mL) in each case. Also, the concentration for half-maximal inhibition (IC50) at 24 h in [11] stood at 12.4 µM. For the same compound, the selectivity ratio at 504 h in data set [12] is 6.21.
Consider `O=C(Nc1ccc(C(F)(F)F)cc1)c1cc(Cl)c(Cl)cc1O`, for which the MIC in data set [1] came to 2 µM (≈ 0.7 µg/mL); in [2], 2 µM (≈ 0.7 µg/mL); in the data set with Mycobacterium avium [3], 62.5 µM (≈ 21.9 µg/mL); in the data set with Mycobacterium avium [4] it was 62.5 µM (≈ 21.9 µg/mL); against Mycobacterium kansasii [5], 4 µM (≈ 1.4 µg/mL); against Mycobacterium kansasii [6], 8 µM (≈ 2.8 µg/mL). Also, the MIC with Mycobacterium kansasii [7] came to 8 µM (≈ 2.8 µg/mL); in the data set on Mycobacterium kansasii [8], 4 µM (≈ 1.4 µg/mL); in the data set on Mycobacterium kansasii [9], 8 µM (≈ 2.8 µg/mL); with Mycobacterium kansasii [10] it was 8 µM (≈ 2.8 µg/mL). Moreover, in data set [11], the half-inhibitory concentration (IC50) at 24 h was found to be 9.87 µM. Besides, in [12], the selectivity ratio at 504 h was 4.94.
As to `O=C(Nc1cc(C(F)(F)F)cc(C(F)(F)F)c1)c1cc(Cl)c(Cl)cc1O`, the minimal inhibitory concentration (MIC) was determined as 2 µM (≈ 0.836 µg/mL) in [1]; 2 µM (≈ 0.836 µg/mL) in data set [2]; 32 µM (≈ 13.4 µg/mL) in the data set with Mycobacterium avium [3]; 32 µM (≈ 13.4 µg/mL) against Mycobacterium avium [4]; 8 µM (≈ 3.34 µg/mL) in the data set with Mycobacterium kansasii [5]; 8 µM (≈ 3.34 µg/mL) with Mycobacterium kansasii [6]. Moreover, the MIC in the data set on Mycobacterium kansasii [7] came out at 16 µM (≈ 6.69 µg/mL); against Mycobacterium kansasii [8], 8 µM (≈ 3.34 µg/mL); against Mycobacterium kansasii [9] it was 16 µM (≈ 6.69 µg/mL); in the data set on Mycobacterium kansasii [10] it was 16 µM (≈ 6.69 µg/mL). In data set [11], the concentration for half-maximal inhibition (IC50) at 24 h was determined as 4.86 µM. Besides, in data set [12], the selectivity ratio at 504 h was 2.43.
In the case of `O=C(Nc1ccc(Br)cc1)c1cc(Br)ccc1O` [DIBROMSALAN], the MIC in data set [1] is 4 µM (≈ 1.48 µg/mL); in [2], 4 µM (≈ 1.48 µg/mL); in the data set on Mycobacterium avium [3], 16 µM (≈ 5.94 µg/mL); with Mycobacterium avium [4], 16 µM (≈ 5.94 µg/mL); in the data set on Mycobacterium kansasii [5], 4 µM (≈ 1.48 µg/mL); against Mycobacterium kansasii [6], 8 µM (≈ 2.97 µg/mL). For the same compound, the MIC in the data set on Mycobacterium kansasii [7], in the data set on Mycobacterium kansasii [8], in the data set with Mycobacterium kansasii [9] and in the data set with Mycobacterium kansasii [10] was 8 µM (≈ 2.97 µg/mL) in each case. The IC50 at 24 h in data set [11] is 23.6 µM. Also, the selectivity ratio at 504 h in data set [12] is 5.9.
On to `O=C(Nc1cc(C(F)(F)F)cc(C(F)(F)F)c1)c1cc(Cl)ccc1O` [IMD-0354], for which the minimum inhibitory concentration (MIC) in data set [1] is 4 µM (≈ 1.53 µg/mL); in data set [2] it was 8 µM (≈ 3.07 µg/mL); against Mycobacterium avium [3], 32 µM (≈ 12.3 µg/mL); against Mycobacterium avium [4] it was 32 µM (≈ 12.3 µg/mL); in the data set with Mycobacterium kansasii [5], 8 µM (≈ 3.07 µg/mL); in the data set with Mycobacterium kansasii [6], 16 µM (≈ 6.14 µg/mL). Moreover, the minimal inhibitory concentration (MIC) came to 16 µM (≈ 6.14 µg/mL) in the data set on Mycobacterium kansasii [7], 8 µM (≈ 3.07 µg/mL) with Mycobacterium kansasii [8], 16 µM (≈ 6.14 µg/mL) against Mycobacterium kansasii [9] and 16 µM (≈ 6.14 µg/mL) against Mycobacterium kansasii [10]. For the same compound, in data set [11], the half-inhibitory concentration (IC50) at 24 h worked out at 10.2 µM. In addition, the selectivity ratio at 504 h in [12] turned out to be 1.27.

The MIC is the smallest concentration in the dilution series that meets the test's criterion for growth inhibition. Broadly, the IC50 is the concentration that gives 50% inhibition.
